Data: ChEMBL document CHEMBL1152538, “Synthesis and biological evaluation of asymmetric gramicidin S analogues containing modified D-phenylalanine residues” (Bioorg Med Chem, 2009)
≈ marks a conversion by molar mass, not a printed value. Where a SMILES comes first, the peptide text is derived from it. [ ]: non-standard residue; d: D form. The star is where a group is joined. Diphenylacetyl = O=C(C(c1ccccc1)c1ccccc1)*; Phe(4-NH2) = Nc1ccc(C[C@H](N)C(=O)O)cc1; Isobutyryl = CC(C)C(=O)*; Orn = NCCC[C@H](N)C(=O)O; PhAc = O=C(Cc1ccccc1)*; Piv = CC(C)(C)C(=O)*; Propionyl = CCC(=O)*

Assays:
[1] = system: Staphylococcus aureus; test: Antibacterial activity against Staphylococcus aureus 7323 after 24 to 96 hrs by well microplate assay; format: functional
Method in brief: (§1)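 Strains were kept at -70 °C, grown at 30 °C on sheep-blood Columbia agar, and suspended in saline to OD595 0.1, then diluted 10×. Inoculum was added at 2 µL per 100 µL Nutrient Broth with yeast extract (2 g/400 mL). Peptide stocks were 4 g/L in ethanol, diluted to 1000 mg/L in water, then twofold in broth (64–1 mg/L). Plates were held at 30 °C for 24–96 h. MIC was the lowest concentration inhibiting growth.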

[2] = system: Staphylococcus aureus; test: Antibacterial activity against Staphylococcus aureus 7388 after 24 to 96 hrs by well microplate assay; format: functional; method in brief: as §1
[3] = system: Enterococcus faecalis; test: Antibacterial activity against Enterococcus faecalis 1131 after 24 to 96 hrs by well microplate assay; format: functional; method in brief: as §1
[4] = system: Escherichia coli; test: Antibacterial activity against Escherichia coli ATCC 25922 after 24 to 96 hrs by well microplate assay; format: functional; method in brief: as §1
[5] = system: Pseudomonas aeruginosa; test: Antibacterial activity against Pseudomonas aeruginosa AK1 after 24 to 96 hrs by well microplate assay; format: functional; method in brief: as §1
[6] = system: Pseudomonas aeruginosa; test: Antibacterial activity against Pseudomonas aeruginosa ATCC 19582 after 24 to 96 hrs by well microplate assay; format: functional; method in brief: as §1
[7] = system: Streptococcus mitis; test: Antibacterial activity against Streptococcus mitis BMS after 24 to 96 hrs by well microplate assay; format: functional; method in brief: as §1
[8] = system: Streptococcus mitis; test: Antibacterial activity against Streptococcus mitis ATCC 33399 after 24 to 96 hrs by well microplate assay; format: functional; method in brief: as §1
[9] = Cytotoxicity against human erythrocytes assessed as hemolysis at 1.5 mM after 4 hrs by twofold dilution assay; format: cell-based; settings: erythrocyte, 1500 µM
[10] = system: coagulase-negative Staphylococcus; test: Antibacterial activity against coagulase-negative Staphylococcus CNS 5277 after 24 to 96 hrs by well microplate assay
[11] = system: coagulase-negative Staphylococcus; test: Antibacterial activity against coagulase-negative Staphylococcus CNS 5115 after 24 to 96 hrs by well microplate assay
[12] = system: coagulase-negative Staphylococcus; test: Antibacterial activity against coagulase-negative Staphylococcus CNS 7368 after 24 to 96 hrs by well microplate assay
[13] = Cytotoxicity against human erythrocytes assessed as hemolysis after 4 hrs by twofold dilution assay; format: cell-based; settings: Erythrocyte
Method in brief: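 Heparinised blood was spun at 1000g and 10 °C, and erythrocytes were washed three times in 0.85% saline and diluted to 1/25 packed volume. Peptide stocks were 1.5 mM in 30% DMSO/0.5 mM saline, sonicated if suspended, and twofold serially diluted in saline in triplicate rows. 1% Triton-X served as the lysis reference. Cells were incubated at 37 °C for 4 h and centrifuged, and the supernatant was read at A405 for % hemolysis.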

[14] = Cytotoxicity against human erythrocytes assessed as hemolysis at 25 uM after 4 hrs by twofold dilution assay; format: cell-based, Erythrocyte; settings: read-out: Activity

| SMILES | MIC [1] | MIC [2] | MIC [3] | MIC [4] | MIC [5] | MIC [6] | MIC [7] | MIC [8] | MIC [10] | MIC [11] | MIC [12] | Activity [9] | EC50 [13] | hemolysis at 4 h, 25 µM [14] |
| --- | --- | --- | --- | --- | --- | --- | --- | --- | --- | --- | --- | --- | --- | --- |
| CC(=O)Nc1ccc(C[C@@H]2NC(=O)[C@H](CC(C)C)NC(=O)[C@H](CCCN)NC(=O)[C@H](C(C)C)NC(=O)[C@@H]3CCCN3C(=O)[C@H](Cc3ccccc3)NC(=O)[C@H](CC(C)C)NC(=O)[C@H](CCCN)NC(=O)[C@H](C(C)C)NC(=O)[C@@H]3CCCN3C2=O)cc1 (cyclo(FPV[Orn]L[Phe(4-NH2)](Ac)PV[Orn]L)) | 64 µg/mL (≈ 53.4 µM) | 16 µg/mL (≈ 13.3 µM) | 64 µg/mL (≈ 53.4 µM) | 64 µg/mL (≈ 53.4 µM) | > 64 µg/mL | > 64 µg/mL | 8 µg/mL (≈ 6.67 µM) | 16 µg/mL (≈ 13.3 µM) | 16 µg/mL (≈ 13.3 µM) | 32 µg/mL (≈ 26.7 µM) | 32 µg/mL (≈ 26.7 µM) | Non-toxic | – | – |
| CC(C)C[C@@H]1NC(=O)[C@H](CCCN)NC(=O)[C@H](C(C)C)NC(=O)[C@@H]2CCCN2C(=O)[C@H](Cc2ccccc2)NC(=O)[C@H](CC(C)C)NC(=O)[C@H](CCCN)NC(=O)[C@H](C(C)C)NC(=O)[C@@H]2CCCN2C(=O)[C@H](Cc2ccc(NC(=O)C(c3ccccc3)c3ccccc3)cc2)NC1=O (cyclo(FPV[Orn]L[Phe(4-NH2)](Diphenylacetyl)PV[Orn]L)) | 16 µg/mL (≈ 11.8 µM) | 32 µg/mL (≈ 23.7 µM) | 16 µg/mL (≈ 11.8 µM) | > 64 µg/mL | > 64 µg/mL | > 64 µg/mL | 16 µg/mL (≈ 11.8 µM) | > 64 µg/mL | 64 µg/mL (≈ 47.4 µM) | > 64 µg/mL | 8 µg/mL (≈ 5.92 µM) | – | – | – |
| CC(C)C[C@@H]1NC(=O)[C@H](CCCN)NC(=O)[C@H](C(C)C)NC(=O)[C@@H]2CCCN2C(=O)[C@H](Cc2ccccc2)NC(=O)[C@H](CC(C)C)NC(=O)[C@H](CCCN)NC(=O)[C@H](C(C)C)NC(=O)[C@@H]2CCCN2C(=O)[C@H](Cc2ccc(NC(=O)C(C)C)cc2)NC1=O (cyclo(FPV[Orn]L[Phe(4-NH2)](Isobutyryl)PV[Orn]L)) | 32 µg/mL (≈ 26.1 µM) | 16 µg/mL (≈ 13 µM) | 16 µg/mL (≈ 13 µM) | 32 µg/mL (≈ 26.1 µM) | > 64 µg/mL | > 64 µg/mL | 8 µg/mL (≈ 6.52 µM) | 32 µg/mL (≈ 26.1 µM) | 16 µg/mL (≈ 13 µM) | 16 µg/mL (≈ 13 µM) | 16 µg/mL (≈ 13 µM) | – | – | – |
| CCC(=O)Nc1ccc(C[C@@H]2NC(=O)[C@H](CC(C)C)NC(=O)[C@H](CCCN)NC(=O)[C@H](C(C)C)NC(=O)[C@@H]3CCCN3C(=O)[C@H](Cc3ccccc3)NC(=O)[C@H](CC(C)C)NC(=O)[C@H](CCCN)NC(=O)[C@H](C(C)C)NC(=O)[C@@H]3CCCN3C2=O)cc1 (cyclo(FPV[Orn]L[Phe(4-NH2)](Propionyl)PV[Orn]L)) | 32 µg/mL (≈ 26.4 µM) | 16 µg/mL (≈ 13.2 µM) | 32 µg/mL (≈ 26.4 µM) | 64 µg/mL (≈ 52.8 µM) | > 64 µg/mL | > 64 µg/mL | 8 µg/mL (≈ 6.6 µM) | 16 µg/mL (≈ 13.2 µM) | 8 µg/mL (≈ 6.6 µM) | 16 µg/mL (≈ 13.2 µM) | 8 µg/mL (≈ 6.6 µM) | – | – | – |

Compounds with a lower MIC [1], results first:

| MIC [1] | MIC [2] | MIC [3] | MIC [4] | MIC [5] | MIC [6] | MIC [7] | MIC [8] | MIC [10] | MIC [11] | MIC [12] | SMILES | Activity [9] | EC50 [13] | hemolysis at 4 h, 25 µM [14] |
| --- | --- | --- | --- | --- | --- | --- | --- | --- | --- | --- | --- | --- | --- | --- |
| 8 µg/mL (≈ 6.28 µM) | 16 µg/mL (≈ 12.6 µM) | 32 µg/mL (≈ 25.1 µM) | 32 µg/mL (≈ 25.1 µM) | > 64 µg/mL | > 64 µg/mL | 8 µg/mL (≈ 6.28 µM) | 16 µg/mL (≈ 12.6 µM) | 8 µg/mL (≈ 6.28 µM) | 8 µg/mL (≈ 6.28 µM) | 8 µg/mL (≈ 6.28 µM) | CC(C)C[C@@H]1NC(=O)[C@H](CCCN)NC(=O)[C@H](C(C)C)NC(=O)[C@@H]2CCCN2C(=O)[C@H](Cc2ccccc2)NC(=O)[C@H](CC(C)C)NC(=O)[C@H](CCCN)NC(=O)[C@H](C(C)C)NC(=O)[C@@H]2CCCN2C(=O)[C@H](Cc2ccc(NC(=O)Cc3ccccc3)cc2)NC1=O (cyclo(FPV[Orn]L[Phe(4-NH2)](PhAc)PV[Orn]L)) | Non-toxic | 9.35 µM | – |
| 8 µg/mL (≈ 6.45 µM) | 8 µg/mL (≈ 6.45 µM) | 16 µg/mL (≈ 12.9 µM) | 32 µg/mL (≈ 25.8 µM) | 64 µg/mL (≈ 51.6 µM) | 64 µg/mL (≈ 51.6 µM) | 4 µg/mL (≈ 3.22 µM) | 4 µg/mL (≈ 3.22 µM) | 8 µg/mL (≈ 6.45 µM) | 8 µg/mL (≈ 6.45 µM) | 8 µg/mL (≈ 6.45 µM) | CC(C)C[C@@H]1NC(=O)[C@H](CCCN)NC(=O)[C@H](C(C)C)NC(=O)[C@@H]2CCCN2C(=O)[C@H](Cc2ccccc2)NC(=O)[C@H](CC(C)C)NC(=O)[C@H](CCCN)NC(=O)[C@H](C(C)C)NC(=O)[C@@H]2CCCN2C(=O)[C@H](Cc2ccc(NC(=O)C(C)(C)C)cc2)NC1=O (cyclo(FPV[Orn]L[Phe(4-NH2)](Piv)PV[Orn]L)) | – | – | 50% |
